# Measured values: paper PMC8108540 (Arteriosclerosis, thrombosis, and vascular biology, 2020)
# Where a SMILES comes first, the peptide text is derived from it. The star is where a group is joined. Palmitoyl = CCCCCCCCCCCCCCCC(=O)*
# How the values were obtained:
# GPR31 [1] = molecular target: T1, GPR31 (Homo sapiens, UniProt O00270); assay: Cre-luciferase activation assay in GPR31-transfected CHO cells; assay type: cell-based; conditions: 6 hours
# In short: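 CHO cells cotransfected by lipofection with Cre-luciferase and GPR31 plasmids, 8 μg each. Cells plated and treated 6 h with 10 μM forskolin with or without 300 nmol/L 12(S)-HETE. Cells then lysed and luciferase activity read as relative light units.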
# Target sequence in this assay (O00270 whole entry, species assumed): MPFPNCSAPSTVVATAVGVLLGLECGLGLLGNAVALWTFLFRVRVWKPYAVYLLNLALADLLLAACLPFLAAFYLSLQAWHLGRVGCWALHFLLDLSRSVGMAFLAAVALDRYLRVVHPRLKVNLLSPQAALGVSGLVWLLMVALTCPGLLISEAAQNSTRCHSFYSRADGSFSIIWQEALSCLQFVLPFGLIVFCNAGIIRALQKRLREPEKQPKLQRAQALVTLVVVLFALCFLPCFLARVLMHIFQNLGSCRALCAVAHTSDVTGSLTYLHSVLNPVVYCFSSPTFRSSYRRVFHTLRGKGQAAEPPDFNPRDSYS
# PAR4 [2] = assay: PAR4; assay type: cell-based, human; conditions: 30 μmol/L ML355, 2 min preincubation, 160 μmol/L AYPGKF, aggregation at 15 min
# PAR1 [3] = assay: PAR1; assay type: cell-based, human
# human platelets [4] = assay: Collagen-mediated human platelet aggregation; assay type: cell-based; conditions: 10 μg/mL collagen; 3 μmol/L GPR310 or 30 μmol/L ML355; P<0.001
# p38 MAPK phosphorylation = assay: Immunoblot of 12; assay type: cell-based, human
# In short: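 Gel-purified human platelets incubated in an aggregometer at 37 °C with 12(S)-HETE, with or without 1 or 3 μM test compound, for various times. Solubilised in SDS-PAGE sample buffer and run on 10% SDS-PAGE at equal protein. Immunoblotted for phospho-p38 (Thr180/Tyr182).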
# GPR31 [5] = molecular target: T1, GPR31; assay: 12; assay type: cell-based; conditions: 100 nmol/L 12(S)-HETE, human platelets, signal at 15 to 120 minutes
# In short: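 Gel-purified human platelets pretreated with test compound at graded levels, then activated with 12(S)-HETE. Lysis on ice for 10 min in Tris-HCl pH 7.5 buffer with NP-40, DTT and protease inhibitors, then cleared at 14 000 g. Rap1-GTP pulled down with RalGDS-RBD agarose, 60 min at 4 °C. Detected by 15% SDS-PAGE and anti-Rap1 immunoblot; lysate aliquots used for total Rap1. IC50 from dose response.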
# Target sequence in this assay (O00270 whole entry): as the sequence (O00270 whole entry, species assumed) above
# human platelets [6] = assay: Platelet aggregation by 12; assay type: cell-based; conditions: 5, 10 and 20 μmol/L 12(S)-HETE, human PRP
# GPR31 [7] = molecular target: T1, GPR31; assay: 12; assay type: cell-based; conditions: 10 and 20 μM 12(S)-HETE, fura-2-labeled GPR31/CHO cells
# In short: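 Human GPR31 transiently transfected into CHO cells. Cells labelled with fura-2 and challenged with 12(S)-HETE; Ca2+ flux followed over time.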
# Target sequence in this assay (O00270 whole entry, species assumed): as above
# human platelets [8] = assay: 12; assay type: cell-based; conditions: 10 μM 12(S)-HETE, fura-2-labeled human platelets
# In short: (§1)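 Gel-purified platelets loaded with 2.5 μM fura-2/AM, 30 min at 37 °C. Emission recorded at 510 nm with dual excitation at 340/380 nm. For line 6, platelets preincubated with test compound or vehicle before AYPGKF.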
# RASA3 = assay: Thrombin-induced RASA3 membrane localization in human platelets; assay type: cell-based; conditions: GPR310 1 μM, AZD1283 10 μM, dual, or LY294002 10 μM, 3 nmol/L thrombin
# platelet-rich plasma = assay: Thrombin-induced clot retraction in PRP; assay type: cell-based, human; conditions: 10 or 30 μM inhibitor, 3 nmol/L thrombin, RT, 15 minutes to 4 hours
# In short: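 Citrated platelet-rich plasma adjusted to […] and diluted in PBS with red blood cells in glass tubes. CaCl2 added to a final 0.5 mmol/L. Pretreated with 10 or 30 μM test compound, P2Y12 inhibitor or vehicle. Clotting started with 3 or 10 nmol/L thrombin at room temperature. Clots photographed at 0, 5, 10, 15 and 30 min and at 1, 2 and 4 h.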
# Rap1 [9] = assay: Thrombin-induced Rap1 activation in human platelets; assay type: cell-based; conditions: GPR310 3 μM, AZD1283 10 μM or dual; 3 nmol/L thrombin, 15 min, gel-purified platelets
# IL-8 receptor CXCR1/2 = assay: Calcium flux in human neutrophils, IL-8; assay type: cell-based; conditions: GPR310 6 μM, 50 nmol/L IL-8
# mouse platelets [10] = assay: Ex vivo platelet aggregation after sc dosing; assay type: in vivo; conditions: mice, 10 mg/kg sc, 4 h; AYPGKF 100 μmol/L or thrombin 10 nmol/L
# PAR4 [11] = assay: AYPGKF-mediated calcium flux in human platelets; assay type: cell-based; conditions: 3 μM GPR310, 160 μM AYPGKF, fura-2-labeled human platelets
# In short: as §1
# pAKT, pERK = assay: Immunoblot of thrombin-induced Akt and ERK phosphorylation in human platelets; assay type: cell-based; conditions: 1 μM GPR310, 3 nmol/L thrombin, 15 min
# In short: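 Gel-purified human platelets pretreated with or without 1 μM test compound, then stimulated with 3 nmol/L thrombin for 15 min. Equal protein resolved on 10% SDS-PAGE and immunoblotted for phospho-AKT and phospho-ERK, with β-actin as loading control.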
# CXCR4 = CXCR4 (Homo sapiens, UniProt P61073); assay: Calcium flux in human neutrophils, SDF1α; assay type: cell-based; conditions: GPR310 6 μM, 100 nmol/L SDF1α
# Chain of CXCR4 (P61073 whole entry): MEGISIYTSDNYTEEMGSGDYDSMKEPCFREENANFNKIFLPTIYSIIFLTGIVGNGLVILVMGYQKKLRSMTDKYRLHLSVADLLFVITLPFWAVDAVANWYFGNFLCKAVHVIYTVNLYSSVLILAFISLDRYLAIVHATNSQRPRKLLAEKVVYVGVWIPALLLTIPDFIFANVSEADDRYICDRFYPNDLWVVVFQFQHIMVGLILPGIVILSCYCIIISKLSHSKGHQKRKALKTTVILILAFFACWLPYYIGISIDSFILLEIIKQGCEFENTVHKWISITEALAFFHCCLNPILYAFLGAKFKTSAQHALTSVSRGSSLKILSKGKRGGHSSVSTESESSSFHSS
# Rap1 [12] = assay: AYPGKF; assay type: cell-based; conditions: human platelets, peak shifted from 5 to 15 minutes
# PAR2 = molecular target: T2, PAR2 (Homo sapiens, UniProt P55085); assay: Calcium flux, recombinant PAR2, SLIGRL; assay type: cell-based; conditions: GPR310 6 μM; 100 μM SLIGRL
# T2 sequence (P55085 26-397): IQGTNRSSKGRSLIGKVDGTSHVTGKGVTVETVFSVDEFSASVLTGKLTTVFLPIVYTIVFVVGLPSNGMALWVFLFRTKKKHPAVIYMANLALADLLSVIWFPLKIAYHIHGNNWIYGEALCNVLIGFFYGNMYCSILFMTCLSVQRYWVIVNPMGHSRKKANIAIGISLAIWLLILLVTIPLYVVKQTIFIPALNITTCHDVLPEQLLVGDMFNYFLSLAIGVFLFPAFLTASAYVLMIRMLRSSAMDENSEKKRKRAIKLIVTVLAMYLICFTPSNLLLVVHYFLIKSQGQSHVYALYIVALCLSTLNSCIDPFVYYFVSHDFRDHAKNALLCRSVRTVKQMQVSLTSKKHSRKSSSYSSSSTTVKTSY
# PAR1 [13] = molecular target: T3, PAR1 (Homo sapiens, UniProt P25116); assay: Calcium flux in HEK293 recombinant system, SFLLRN; assay type: cell-based; conditions: GPR310 6 μM, 100 μM SFLLRN
# T3 sequence (P25116 22-425): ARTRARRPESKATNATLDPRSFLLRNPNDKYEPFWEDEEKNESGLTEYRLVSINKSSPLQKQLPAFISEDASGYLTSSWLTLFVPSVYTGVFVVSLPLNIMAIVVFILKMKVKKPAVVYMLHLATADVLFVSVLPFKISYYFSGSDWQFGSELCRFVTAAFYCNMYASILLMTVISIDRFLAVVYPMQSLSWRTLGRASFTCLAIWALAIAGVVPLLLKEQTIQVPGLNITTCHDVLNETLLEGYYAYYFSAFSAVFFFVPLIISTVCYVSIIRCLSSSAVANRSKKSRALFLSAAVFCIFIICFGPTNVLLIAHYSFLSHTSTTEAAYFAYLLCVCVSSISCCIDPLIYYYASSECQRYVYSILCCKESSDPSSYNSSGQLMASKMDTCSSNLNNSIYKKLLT
# ADP receptors = assay: Calcium flux, ADP; assay type: cell-based, human; conditions: GPR310 6 μM; 20 μM ADP
# Tail bleeding time = assay type: in vivo, mouse; conditions: mice, 4 hours after 5 and 10 mg/kg sc, n=10
# In short: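 Mice anaesthetised 4 h after subcutaneous test compound or vehicle and kept on a 37 °C homeothermic blanket. Tail transected 5 mm from the tip and immersed at once in 37 °C saline. Time to cessation recorded; cessation counted only once bleeding had stopped for 1 min.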
# mouse platelets [14] = assay: AYPGKF-induced aggregation and ATP release in mouse PRP; assay type: cell-based; conditions: 30 μM GPR310 spiked, 100 μM AYPGKF
# In short: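 Mouse platelet-rich plasma spiked with test compound, then stimulated with 100 μM AYPGKF. Run at 37 °C with stirring at 900 rpm in a lumi-aggregometer. Aggregation and dense-granule ATP release recorded together; ATP detected with luciferin/luciferase reagent and calibrated against an ATP standard.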
# [15] = Pharmacokinetics of sc injected pepducin in mouse plasma; assay type: in vivo; conditions: CD-1, mouse, 10 mg/kg
# In short: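 CD-1 mice given 10 mg/kg test compound subcutaneously in 10% DMSO. Vena cava blood drawn into heparin at 5, 15 and 30 min and 1, 4, 5, 14 and 24 h. Pepducin extracted from plasma and quantified by LC-MS to obtain peak level and terminal elimination.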
smiles,measurement,setting,value
C=C[C@@]1(C)CC(=O)[C@]2(O)[C@@]3(C)[C@@H](O)CCC(C)(C)[C@@H]3[C@H](O)[C@H](OC(C)=O)[C@@]2(C)O1 [forskolin],induction of cAMP-responsive element-luciferase reporter,"GPR31 [1]; CHO-K1 cells expressing GPR31 and Cre-luciferase, 10 μM forskolin",10 fold
"COc1cccc(CNc2ccc(S(=O)(=O)Nc3nc4ccccc4s3)cc2)c1O [ML355, reference compound]",inhibition of PAR4-mediated platelet aggregation,PAR4 [2],inhibition
same,inhibition of PAR1-mediated platelet aggregation,"PAR1 [3]; 30 μmol/L ML355, 3 μmol/L SFLLRN",considerable inhibition
same,inhibition of PAR1-mediated platelet aggregation,"PAR1 [3]; 30 μmol/L ML355, 10 μmol/L SFLLRN",but not 10 μmol/L SFLLRN
same,inhibition of collagen-mediated platelet aggregation,human platelets [4],to a similar extent
CCCCC/C=C\C[C@H](O)/C=C/C=C\C/C=C\CCCC(=O)O [12(S)-HETE],p38 MAPK phosphorylation activation,"p38 MAPK phosphorylation; 100 nmol/L 12(S)-HETE, 15 minutes, human platelets",rapidly (15 minutes) activated
same,Rap1-GTP activation,GPR31 [5],strongly activated
same,inhibition of AC (adenylyl cyclase) activity,"GPR31 [1]; 300 nmol/L 12(S)-HETE with 10 μM forskolin, not observed in Cre-luci controls",significant inhibition
same,activation of platelet aggregation,human platelets [6],failed to effectively activate platelet aggregation
same,calcium mobilization,GPR31 [7],low but detectable calcium transients
same,calcium flux,human platelets [8],negligible
"CCOC(=O)c1cc(C#N)c(N2CCC(C(=O)NS(=O)(=O)Cc3ccccc3)CC2)nc1C [AZD1283, reference compound]",suppression of thrombin-induced RASA3 appearance in plasma membrane,RASA3,complete suppression
same,clot retraction time vs vehicle,platelet-rich plasma,longer clot retraction times
same,inhibition of thrombin-induced Rap1 activation,Rap1 [9],partially suppressed
CCCCCCCCCCCCCCCC(=O)N[C@@H](CCCNC(=N)N)C(=O)N[C@@H](C)C(=O)N[C@@H](CC(C)C)C(=O)N[C@@H](CCC(N)=O)C(=O)N[C@@H](CCCCN)C(=O)N[C@@H](CCCNC(=N)N)C(=O)N[C@@H](CC(C)C)C(=O)N[C@@H](CCCNC(=N)N)C(=O)N[C@@H](CCC(=O)O)C(=O)N1CCC[C@H]1C(=O)N[C@@H](CCC(=O)O)C(=O)N[C@@H](CCCCN)C(=O)N[C@@H](CCC(N)=O)C(=O)N1CCC[C@H]1C(=O)N[C@@H](CCCCN)C(=O)N[C@@H](CC(C)C)C(=O)N[C@@H](CCC(N)=O)C(=O)N[C@@H](CCCNC(=N)N)C(=O)N[C@@H](C)C(=O)N[C@@H](CCC(N)=O)C(=O)N[C@@H](C)C(N)=O [GPR310] (Palmitoyl-RALQKRLREPEKQPKLQRAQA-NH2; C-terminus assumed),inhibition of calcium flux (CXCR1/2),IL-8 receptor CXCR1/2,did not inhibit
same,inhibition of 12(S)-HETE-induced p38 MAPK phosphorylation,"p38 MAPK phosphorylation; 1 to 3 μM GPR310, human platelets",completely attenuated
same,ex vivo antiplatelet effect at high agonist concentration,mouse platelets [10],reversed
same,suppression of thrombin-induced RASA3 appearance in plasma membrane,RASA3,complete suppression
same,suppression of AYPGKF-mediated Ca2+ response,PAR4 [11],80%
same,inhibition of thrombin-induced Akt phosphorylation,"pAKT, pERK",attenuated
same,inhibition of thrombin-mediated ERK activation,"pAKT, pERK",inhibited
same,inhibition of calcium flux (CXCR4),CXCR4,did not inhibit
same,inhibition of PAR1-mediated platelet aggregation,"PAR1 [3]; 10 μmol/L GPR310, 3 μM SFLLRN, gel-purified human platelets",significant inhibition
same,inhibition of PAR1-mediated platelet aggregation,"PAR1 [3]; 10 μmol/L GPR310, 10 μmol/L SFLLRN, gel-purified human platelets",no significant effect
same,clot retraction time vs vehicle,platelet-rich plasma,longer clot retraction times
same,inhibition of AYPGKF-induced Rap1-GTP signal,Rap1 [12],significantly attenuated
same,inhibition of collagen-mediated platelet aggregation,human platelets [4],almost completely inhibited
same,inhibition of recombinant PAR2 calcium flux,PAR2,no detected inhibition
same,inhibition of PAR1 calcium flux,PAR1 [13],minimal inhibition
same,inhibition of thrombin-induced Rap1 activation,Rap1 [9],partially suppressed
same,inhibition of calcium flux (ADP receptors),ADP receptors,did not inhibit
same,tail bleeding time vs vehicle control,Tail bleeding time,no difference
same,"inhibition of ATP release, mouse PRP",mouse platelets [14],inhibited
same,"inhibition of platelet aggregation, mouse PRP",mouse platelets [14],inhibited
same,Tmax,[15],1 h
same,level at time molar at 4 h,[15],3500 nM
same,level at time molar at 14 h,[15],10 nM
